ARNT-TACC3 inh – disruptors of human ARNT/TACC3 interaction; Q9Y6A5; AlphaScreen His-ARNT PAS-B/GST-TACC3 binding, luminescence; TACC3 fragment carries E629A point mutation; inhibition, % at 9.99 µM; 390,000 compounds, 0.66% hits;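 active = mean inhibition of replicates at least 50% and at least half of replicates each reaching 50%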
Casp6 inh – caspase-6 (human) enzyme inhibition; P55212; 350,000 compounds, 0.53% hits; inhibition, % at 12.5 µM; AID 686996; purified caspase-6, Z-VEID-R110 cleavage fluorescence;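 active = mean inhibition across replicates at least about 35%, with every replicate also reaching that limit, limit read from the data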
S100A4 MyoIIA – S100A4-myosin IIA interaction inhibition; P26447; S100A4/TAMRA-MyoIIA peptide fluorescence polarization; inhibition, % at 10.7 µM; 360,000 compounds, 0.14% hits; AID 652163;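 active = mean inhibition of at least 70% across replicates, with every replicate also reaching that level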
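Compound dosing: one dose per compound; test system: human S100A4 monomer with TAMRA-labelled myosin IIA peptide; probe or stimulus: TAMRA-labelled myosin IIA heavy-chain peptide probe, 5 nM; medium: HEPES buffer with Ca2+, pH 7.2; schedule: 5 min incubation before reading; benchmarks: neutral control DMSO, positive control TFP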
Ecoli rRNA inh – inhibits bacterial ribosomal RNA function over humanized ribosomes; E. coli WT GFP vs humanized-ribosome RFP mutants, fluorescence, 24 h; stronger effect = lower value; DMSO median 0, no signal -100; AID 720706; 350,000 compounds, 1.6% hits; GFP signal change (wild-type ribosome), % (concentration not given with the values);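 active = significant combined selectivity score with lowered wild-type GFP, culture density cut under 30%, mutant RFP and density less affected; inactive = any of these conditions unmet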
ERAP1 HTS inh – inhibitors of human ERAP1 aminopeptidase. recombinant ERAP1, Leu-AMC fluorescence, 60 min. inhibition, % at 10.7 µM. 340,000 compounds, 0.15% hits;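 active = mean replicate inhibition of at least 30%, or all replicates individually reaching that 30% level; inactive = mean below 30% and not every replicate reaching it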
Target sequence (Q9NZ08 whole entry, looked up): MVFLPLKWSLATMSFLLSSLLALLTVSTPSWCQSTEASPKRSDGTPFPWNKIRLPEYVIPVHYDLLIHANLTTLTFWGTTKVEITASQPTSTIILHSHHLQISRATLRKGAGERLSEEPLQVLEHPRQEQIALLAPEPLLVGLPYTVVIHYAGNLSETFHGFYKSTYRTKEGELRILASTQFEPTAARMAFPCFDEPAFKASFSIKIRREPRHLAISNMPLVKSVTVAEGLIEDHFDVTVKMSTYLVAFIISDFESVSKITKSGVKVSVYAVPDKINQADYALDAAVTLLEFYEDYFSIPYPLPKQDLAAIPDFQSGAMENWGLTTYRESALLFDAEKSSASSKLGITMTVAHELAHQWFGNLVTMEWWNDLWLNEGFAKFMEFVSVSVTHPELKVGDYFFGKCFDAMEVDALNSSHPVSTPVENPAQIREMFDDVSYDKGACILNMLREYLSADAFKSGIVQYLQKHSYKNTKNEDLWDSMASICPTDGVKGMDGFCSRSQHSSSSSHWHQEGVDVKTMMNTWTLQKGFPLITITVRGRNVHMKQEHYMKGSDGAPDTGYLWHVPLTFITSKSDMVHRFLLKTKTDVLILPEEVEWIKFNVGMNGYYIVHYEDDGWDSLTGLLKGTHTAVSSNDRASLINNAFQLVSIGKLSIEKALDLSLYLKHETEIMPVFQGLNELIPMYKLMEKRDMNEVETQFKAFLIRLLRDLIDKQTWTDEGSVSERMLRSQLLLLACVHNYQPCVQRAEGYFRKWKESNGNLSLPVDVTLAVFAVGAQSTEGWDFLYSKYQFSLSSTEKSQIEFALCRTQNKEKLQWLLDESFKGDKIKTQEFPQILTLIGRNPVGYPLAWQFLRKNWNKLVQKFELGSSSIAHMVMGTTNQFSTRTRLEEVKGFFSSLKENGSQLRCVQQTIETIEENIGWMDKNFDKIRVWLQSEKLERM
PGC1a acetyl inh – PGC1a acetylation modulation, inhibitor mode | 350,000 compounds, 0.17% hits | AID 651687 | inhibition, % at 15.6 µM | U2OS PGC1a acetylation, AlphaScreen anti-acetyl-lysine; with virally co-expressed GCN5 acetyltransferase;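 active = every replicate shows inhibition of at least 40%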
Large screens that a line does not name were inactive. Shown are actives, neighbours in structure and some others; about 2.4% of the full set was active somewhere.

O=C1O[C@@H](c2ccccc2)[C@@H](c2ccccc2)N2[C@@H](c3ccc(OCCO)cc3)[C@]3(C(=O)Nc4ccc(C#CC5(O)CCCCCC5)cc43)[C@@H](C(=O)N3CCCCCCC3)[C@H]12	none (no result: Ecoli rRNA inh)
O=S(=O)(c1cccs1)N1CCCCN2[C@@H](CO)[C@@H](c3ccc(C4=CCCC4)cc3)[C@@H]2C1	Ecoli rRNA inh -34
O=C(C[C@@H]1C[C@H]2c3cc(NC(=O)c4cccnc4)ccc3O[C@H]2[C@@H](CO)O1)NCc1ccccc1F	none
O=C(N[C@H]1CC[C@@H](CCNS(=O)(=O)Cc2ccccc2)O[C@H]1CO)c1cnccn1	none
CC(=O)Nc1ccc(S(=O)(=O)N2CCN(CC3CC4C=CC3C4)CC2)cc1 (stereo not drawn)	Ecoli rRNA inh -22.4
C[C@@H]1CN([C@@H](C)CO)C(=O)c2cc(C#Cc3ccccn3)cnc2O[C@@H]1CN(C)C(=O)c1ccccn1	none
Cc1ccc(C(=O)CNc2cccc(Cl)c2)cc1	none (no result: Casp6 inh, S100A4 MyoIIA, Ecoli rRNA inh, ERAP1 HTS inh)
C[C@@H]1CCCCO[C@@H](CN(C)C(=O)Nc2ccc3c(c2)OCO3)[C@@H](C)CN([C@H](C)CO)C(=O)c2cc(NC(=O)CCCN(C)C)ccc2O1	none
Cc1nnc2sc(SCC(=O)N3CCCCC3)nn2c1=O	none (no result: PGC1a acetyl inh)
CC(=O)NCCn1c(SCC(=O)NC2CCCCC2)nc2ccccc2c1=O	none
C[C@@H]1CN([C@H](C)CO)C(=O)c2cc(NC(=O)Nc3ccc(C(F)(F)F)cc3)ccc2O[C@@H]1CN(C)S(C)(=O)=O	none
C[C@@H]1CCCCO[C@H](CN(C)C(=O)Nc2ccc(F)cc2)[C@H](C)CN([C@H](C)CO)C(=O)c2cc(NC(=O)C3CCCCC3)ccc2O1	none
[N-]=[N+]=NCc1ccccc1C[C@]1(C(N)=O)N=C(c2ccc(OCCCO)cc2)O[C@H]1c1ccccc1	none (no result: Ecoli rRNA inh, PGC1a acetyl inh)
CC(=O)Nc1ccc(S(=O)(=O)N2CCN(S(=O)(=O)c3ccccc3)CC2)cc1	none
O=S(=O)(Nc1ccc(-n2cccc2)cc1)c1ccc(F)cc1	none (no result: ARNT-TACC3 inh)
C[C@H]1CCCCO[C@@H](CN(C)C(=O)CCC(F)(F)F)[C@@H](C)CN([C@@H](C)CO)C(=O)c2cc(NC(=O)NC3CCCCC3)ccc2O1	none
Oc1cc2c(cc1CN1CCc3ccccc3C1)OCO2	none
Cc1noc(C)c1NC(=O)Nc1ccc2c(c1)CC(=O)N([C@H](C)CO)C[C@H](C)[C@@H](CN(C)S(C)(=O)=O)O2	none (no result: ARNT-TACC3 inh)
C[C@@H]1CCCCO[C@@H](CN(C)C(=O)CCC(F)(F)F)[C@@H](C)CN([C@@H](C)CO)C(=O)c2cc(NC(=O)c3ccccc3)ccc2O1	S100A4 MyoIIA 97
Brc1ccc(-c2csc(N/N=C/c3ccco3)n2)cc1	Ecoli rRNA inh -38
Cc1ccc(NC(=O)c2ccc(CSc3ccccn3)cc2)c(O)c1	Ecoli rRNA inh -36 (no result: PGC1a acetyl inh)
CCc1cc2c(NC(Cc3c[nH]c4ccccc34)C(=O)O)nc(C)nc2s1 (stereo not drawn)	Ecoli rRNA inh -27.9 (no result: PGC1a acetyl inh)
COc1cccc(CN(C(=O)/C=C/c2ccc(Cl)cc2)C2CCS(=O)(=O)C2)c1 (stereo not drawn)	Ecoli rRNA inh -35.9
O=S(=O)(Nc1ccn(-c2ccccc2)n1)c1ccc(Br)cc1	Ecoli rRNA inh -46
NNC(=O)Cc1csc(-c2ccccc2)n1	Ecoli rRNA inh -28 (no result: PGC1a acetyl inh)
O=C(CSc1nnc(Nc2ccccc2F)s1)NC(=O)CN1CCCC1=O	Casp6 inh 42
C[C@H](CO)N1C[C@H](C)[C@H](CN(C)C(=O)c2ccncc2)Oc2cc(-c3cccc(C#N)c3)ccc2S1(=O)=O	none
CC1(CCc2ccccc2)NC(=O)N(CC(=O)Nc2ccc(OC(F)F)cc2)C1=O (stereo not drawn)	Ecoli rRNA inh -29
CC(=O)c1c(C)oc2c1cc(O)c1ccccc12	none
CCOc1cccc(C(=O)Nc2ccc(N3CCCC3)cc2)c1	Ecoli rRNA inh -19
Cc1[nH]n2c(=O)c3c(nc2c1-c1ccc(F)cc1)CCCC3	none (no result: ARNT-TACC3 inh)
C[C@H](CO)N1C[C@H](C)[C@@H](CN(C)C(=O)CCC(F)(F)F)OCCCC[C@H](C)Oc2ccc(NC(=O)CCCN(C)C)cc2C1=O	ARNT-TACC3 inh 25 (no result: Casp6 inh, S100A4 MyoIIA, ERAP1 HTS inh)
CN(Cc1ccccc1)C(=O)C(C(=O)c1ccc(F)cc1)n1cc(Cl)ccc1=O (stereo not drawn)	Ecoli rRNA inh -30
O=C(NCC1CCCO1)c1nn2c(C(F)(F)F)cc(-c3cccs3)nc2c1Cl (stereo not drawn)	none
Cc1ccccc1-n1c(C)cc(/C=N/Nc2ccc([N+](=O)[O-])cn2)c1C	none (no result: Casp6 inh, S100A4 MyoIIA, Ecoli rRNA inh, ERAP1 HTS inh)
COc1ccccc1N1CCN(/N=C\c2sccc2C)CC1	Ecoli rRNA inh -27.6
Cc1ccc(N2C3=C(C(=O)CC(C)(C)C3)C(c3cn(C)nc3C)C3=C2CC(C)(C)CC3=O)cc1	S100A4 MyoIIA 112
C[N+](C)(C)CCCNC(=O)c1ccc(/C=N/O)nc1	ERAP1 HTS inh 109 (no result: PGC1a acetyl inh)
COc1ccc(-c2cc(C(=O)Nc3ccc(S(=O)(=O)Nc4onc(C)c4C)cc3)c3ccccc3n2)cc1	Ecoli rRNA inh -18
COc1cccc(/C=N/NC(=O)c2cc(-c3cccn3C)n[nH]2)c1O	Ecoli rRNA inh -36 (no result: ARNT-TACC3 inh, PGC1a acetyl inh)
COc1ccc(NC(=O)N(C)C[C@@H]2Oc3ncc(C#CC(C)C)cc3C(=O)N([C@@H](C)CO)C[C@@H]2C)cc1	none
CSC1=NCCN1C(=O)Cc1ccc(-c2ccccc2)cc1	Ecoli rRNA inh -19.4
Cc1nc(SCC(=O)N(C)C2CCCCC2)[nH]c(=O)c1Cc1ccccc1	Ecoli rRNA inh -26.4
COc1ccc(C(=O)NCc2nnc(SCC(=O)NC3CCCCC3)n2C)cc1	ERAP1 HTS inh 30.0 (no result: PGC1a acetyl inh)
Cc1cc([N+](=O)[O-])nn1CC(=O)N/N=C/c1ccccc1F	none
O=C(/C=C/c1ccccc1)N(Cc1cccs1)C1CCS(=O)(=O)C1 (stereo not drawn)	none
O=C(/C=C/c1ccccc1)Oc1cccc2cccnc12	ARNT-TACC3 inh 47 (no result: PGC1a acetyl inh)
CC(=O)n1cc(N(C(=O)CCl)c2ccc([N+](=O)[O-])cc2)c2ccccc21	Ecoli rRNA inh -35.8
COc1ccc2c3c(n(C)c2c1)[C@@H](CO)N(C(=O)Cc1ccccn1)CC31CN(CC2CCCC2)C1	none (no result: ARNT-TACC3 inh, PGC1a acetyl inh)
CC(C)NC(=O)Nc1ccc2c(c1)CC(=O)N([C@@H](C)CO)C[C@@H](C)[C@H](CN(C)Cc1ccc(Oc3ccccc3)cc1)O2	none
COc1cccc(CN2C[C@@H](C)[C@H](OC)CN(C)C(=O)c3cc(NS(=O)(=O)c4cn(C)cn4)ccc3OC[C@H]2C)c1	none
COCC(=O)N(C)C[C@H]1Oc2cc(-c3ccncc3)ccc2S(=O)(=O)N([C@H](C)CO)C[C@H]1C	none

Bioassay records as filed in PubChem BioAssay.
